Results reported in ChEMBL document CHEMBL1137528, “Preparation of tetrahydroimidazo[2,1-a]isoquinolines and their use as inhibitors of gastric acid secretion” (Bioorg Med Chem, 2007).

What was measured:
[1] = Inhibition of H+/K+ ATPase in hog gastric mucosa; assay type: tissue-based, Sus scrofa
Method in brief: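 Hog gastric H+/K+-ATPase (0.5–1 µg/100 µl), nigericin 1:1 with enzyme. Buffer 4 mM Pipes/8 mM Tris pH 7.4, 0.25 M sucrose, 1 mM MgCl2, 1 mM KCl as stimulant. Compounds 1e-4 to 1e-9 M final from DMSO stocks. Started with 1 mM Na-ATP, 30 min at room temperature. Phosphate read by malachite green at 680 nm; sigmoidal fit gives IC50.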

Gastric gland = assay: Effect on acid secretion in rabbit intact gastric glands assessed as inhibition of [14C][…] accumulation; assay type: functional, tissue-based; settings: Oryctolagus cuniculus
Method in brief: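 Glands stimulated with 1 mM dibutyryl cAMP with or without inhibitor (3 nM–100 µM). Stopped by centrifugation, 10 s at 20,000g. 14C-aminopyrine radioactivity measured in supernatant and in NaOH-dissolved pellet. Accumulation taken from the pellet/supernatant ratio, normalized to gland wet/dry weight. IC50 obtained by fitting the expected inhibition equation.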

[2] = Dissociation constant, pKa of the compound; assay type: physicochemical
Method in brief: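 Potentiometric co-solvent titration in 0.15 mol/l KCl over pH 2.0–11.0 at 25 °C. Methanol used as co-solvent in varying portions, with 0.5 mol/l KOH and HCl as titrants.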

[3] = Distribution coefficient, log D at pH 7.4; assay type: physicochemical; settings: octanol/water
Method in brief: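 Potentiometric titration, pH 2.0–11.0, 25 °C, in 0.15 mol/l KCl mixed with water-saturated 1-octanol in varying octanol portions. Titrants were 0.5 mol/l KOH and HCl. Distribution coefficients between 1-octanol and aqueous KCl were derived from these titrations.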

| Structure (SMILES) | Log IC50 [1] | IC50 (Gastric gland) [nM] | pKa [2] | logD [3] |
| --- | --- | --- | --- | --- |
| COCCNC(=O)c1cn2c(C)c(C)nc2c2c1CCC(c1ccccc1)C2 (configuration not stated) | -4.9 | 1260 | 7.22 | 3.31 |
| Cc1cn2cc(C(=O)N(C)C)c3c(c2n1)CC(c1ccccc1)CC3 (configuration not stated) | -4.8 | 7940 | 6.67 | 2.77 |
| COCc1cn2c(C)c(C)nc2c2c1CCC(c1ccccc1)C2 (configuration not stated) | -6.3 | 2000 | 7.79 | 3.93 |
| Cc1cn2ccc3c(c2n1)CC(c1ccccc1)CC3 (configuration not stated) | -5.1 | 7940 | 7.63 | 3.81 |
| Cc1nc2c3c(c(C(=O)N(C)C)cn2c1CO)CCC(c1ccccc1)C3 (configuration not stated) | -5.5 | 10000 | 6.32 | 2.23 |
| Cc1nc2c3c(c(C(=O)N(C)C)cn2c1C)CCC(c1ccccc1)C3 (configuration not stated) | -6 | 398 | 7.16 | 2.9 |
| Cc1nc2c3c(ccn2c1CC#N)CCC(c1ccccc1)O3 (configuration not stated) | -7 | 63.1 | – | – |
| Cc1nc2c3c(c(C(N)=O)cn2c1C)CCC(c1ccccc1)C3 (configuration not stated) | -5.9 | 2000 | 7.26 | 3.21 |
| CNC(=O)c1cn2c(C)c(C)nc2c2c1CCC(c1ccccc1)C2 (configuration not stated) | -6.2 | 1000 | – | – |
| Cc1nc2c3c(c(C(=O)NCCO)cn2c1C)CCC(c1ccccc1)C3 (configuration not stated) | -5.9 | 10000 | 7.22 | 2.81 |
| Cc1nc2c3c(c(C(=O)N4CCCC4)cn2c1C)CCC(c1ccccc1)C3 (configuration not stated) | -5.9 | 316 | 7.2 | 3.37 |
| Cc1nc2c3c(c(C(=O)N4CCOCC4)cn2c1C)CCC(c1ccccc1)C3 (configuration not stated) | -5 | 6310 | 7.05 | 2.76 |
| Cc1nc2c3c(c(C(=O)N(C)C)cn2c1Br)CCC(c1ccccc1)C3 (configuration not stated) | -4.9 | 10000 | 5.11 | 3.8 |
| Cc1nc2c3c(ccn2c1C)CCC(c1ccccc1)C3 (configuration not stated) | -6.6 | 794 | 8.05 | 3.9 |
